Assay results as given in the EternaBench riboswitch data.

System: MS2 coat protein
Assay: apparent Kd, MS2 coat protein; higher = weaker binding; RNA-MaP array; FMN 200 µM where present
In short: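 The apparent Kd comes from binding curves fitted cluster by cluster, filtered, and summarised as a median. Those curves followed SNAP-549-labelled MS2 coat protein from 0.7 or 1.5 nM, doubling to 3 µM, on Illumina sequencing-chip clusters where stalled E. coli RNA polymerase had transcribed the designs, without and then with constant ligand. The buffer was 100 mM Tris-HCl pH 7.5, 80 mM KCl, 4 mM MgCl2, BSA, DTT, yeast tRNA and Tween-20, and green signal was normalised to red-channel RNA signal and control-cluster median Fmax.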

[1] = designed as: OFF switch for flavin mononucleotide, no ligand
[2] = ligand present: flavin mononucleotide, designed as: OFF switch for flavin mononucleotide
[3] = designed as: ON switch for flavin mononucleotide, no ligand
[4] = ligand present: flavin mononucleotide, designed as: ON switch for flavin mononucleotide

Sequence | apparent Kd [1] [nM] | apparent Kd [2] [nM] | apparent Kd [3] [nM] | apparent Kd [4] [nM]
GUACUGUAGUGAGGAUAUACGAGUUCGAUAGAACGGCGAUCCAUAUAUACAUGAGGAUCACCCAUGUAGAAGGCACUUCAGUAC | 7.69 | 100 | – | –
AAGAGAAAAGCAGGAUAUCUAUUGGCUCCUUAACAUGAGGAUCACCCAUGUAGAGAAGGGCUAAGACCGACUCUUCGGAGUUGA | 7.07 | 20.6 | – | –
AUAAUGCGUGCUACGCAAAAUAACGCAGAAGGCCAACAUGAGGAUCACCCAUGUAAAAGAAAGAUGGAGGAUAUGCGGUUUGGC | – | – | 51 | 6.74
AAAUACCAAGGAUAUACAUGAGGAUCACCCAUGUACAAACCCGUGGAACGGAUCUUUGGUAGAAGGUGGACAUA | 13.9 | 11.9 | – | –
GUGGUCAGACAUGAGGAUCACCCAUGUGGAAUAAAUAACACACAGGAUAUCGAAUAUAAAAUAUACGAGAAGGGUGGAUUGGUG | – | – | 388 | 209
AAAAACGGAGGAUAUACAAAAAAAAAAAAAAAAAAAAUGGGACAUGAGGAUCACCCAUGUAGAAGGCCGAAAAA | 72 | 164 | – | –
UCUCUUCUGUAGAAGGCCCGACUUGUGAAGACAACAAUGCUAUAGAAGUAGGGAGGAUAUACAUGAGGAUCACCCAUGUAGGAA | 11.6 | 29.3 | – | –
ACAUGAGGAUCACCCAUGUAAUGAUGGGUACUAUAUUAUUCGUAGGAUAUCGUUGUUAGUUUGUUCGAGAAGGACGUUUGCCUU | 1220 | 1200 | – | –
GAACGUGACAUGAGGAUCACCCAUGUUGCCUUGGCCAGGUCGUAGGAUAUCCUGUUGAUUAAUUUGGAGAAGGGCGACUGGGAG | – | – | 33.5 | 12.9
CUCUUUUAAGGAUAUACAUGAGGAUCACCCAUGUGCAUAGGUAUGUCCGGGUCCUGGAGUAGAAGGUGGGACGG | 70.3 | 58.4 | – | –
CAGUGCUGUUGAGAGGAUAUGCGGCGACGGACAUGAGGAUCACCCAUGUUAGCGACAGCGUUGCGGCAGAAGGCUCUGCCCGCUG | – | – | 21 | 13.7
AAUUCACAUGAGGAUCACCCAUGUCAGGAUAUGGUUUCACGUUUUUCUUUUCUUGAUUCCAGAAGGGACAGCUA | 65.6 | 82 | – | –
AUUAUUGACGUAGGAUAUUCUUACAUGAGGAUCACCCAUGUUAUUUGGGAACUAGGAAUAUUUUAGAAGAAGGACGUUGUUAAA | – | – | 230 | 173
AUAUGAUAGAUAGGAUAUACUAUGGUUUAAGAAGUAGAAGGAUCAAUUGGGAAAUGUACAUGAGGAUCACCCAUGUUAUAGGUU | – | – | 35.2 | 33.5
CGUAUACAUGAGGAUCACCCAUGUAAGGAUAUGCUUUAUUAUUAUUAUUAUUAUUGUUGCAGAAGGUACAUUGC | 19 | 17.7 | – | –
CUGGGCCAGGAGAAGGGCUAGAGUGUGAUAUAUUUGCCCGCGAGCACAUGAGGAUCACCCAUGUAGCAGGAUAUCCAAGCCGGU | 8.38 | 15.8 | – | –
GGAGCUCUCAUUAACAUGAGGAUCACCCAUGUCAAAAGACAUGAGGAUAUGGAUCCUAAUUGGAUCCAGAAGGCAUGGAGCUCC | – | – | 1070 | 54.3
GCGAAUUUGUGAGGAUAUACAUAAUUUAUAACUGUAGAAGGCACAAACCUCAAGACAUGAGGAUCACCCAUGUGGAAUUUCGCU | 131 | 192 | – | –

Sequence | apparent Kd [1] [nM] | apparent Kd [2] [nM] | apparent Kd [3] [nM] | apparent Kd [4] [nM]
GCCAUCGCAUGAGGAUAUGCUCCCGUUUCGGGAGCAGAAGGCAUGUAAUAAGACAUGAGGAUCACCCAUGUAGUUAAGAUGGCA | – | – | 7.36 | 5.32
UUAUGUGGCGUAGGAUAUCAUUAGAUUUGUAAUUUAAUUGUAAUUUCCAUAUGAGAAGGACGUAUACAUGAGGAUCACCCAUGU | 14.8 | 17.7 | – | –
UAAGAGUGAGGAUAUACGUCGCUGGACCGGAUGGACGCAUGACAUGAGGAUCACCCAUGUAGAAGGCACAAAAC | 20.2 | 25.5 | – | –
GGAGCACACCUUAACAUGAGGAUCACCCAUGUCAAAAGACAUGAGGAUAUGGAUCCGAAAAGGAUCCAGAAGGCAUGGUGCUCC | – | – | 188 | 11.9
CCUGUGGCAUGAGGAUAUGGUCAGCUUUGCUGACCAGAAGGCAUGUCAAUAGACAUGAGGAUCACCCAUGUAGUUAACACAGGA | – | – | 535 | 42.6
AAACACGGACAUGAGGAUCACCCAUGUGGCGAAAGCCUAACUAGAAGGCAGUAUGCAAAGCAUUCUGAGGAUAUGGGUUCCGUG | – | – | 188 | 18.1
UGGUACAUGGGAGGAUAUCAUGUAUUCACAUGAGGAUCACCCAUGUCGAUGGAGACAUCGGAGAUUGAGAAGGCCCAUGUACCU | – | – | 1270 | 46.9
UGAUAACAUGUAGGAUAUGCAGCAUUGACCACUGCAGAAGGACAUGAGGAUCACCCAUGUAUCCAUACUAUGGGAUCACGCAAU | 24 | 85.5 | – | –
AUUAUAUAGACAGGAUAUUGAUUAUUAUUUUAACAUGAGGAUCACCCAUGUAACCUUAUGUGUAGCAAGAAGGGUCAUUUAUUA | 84.3 | 185 | – | –
CCAGAGGUCACAGGAUAUGACUUGUCCAAUUAGUCAGAAGGGUGAAUCACAUUAUGUAUACAUGAGGAUCACCCAUGUCCUACG | – | – | 214 | 1040
CCUGUGUGAGGAUAUGGUGUUGGCAAAAAGGAAUAGCUCCUCCAGAAGGCACAUGAGGAUCACCCAUGUCGUGG | 15.2 | 36 | – | –
UGGUUGGGAGGAUAUCCAAUAUAUGACAUGAGGAUCACCCAUGUUUCCACUCGUACCUCCGGAGAAGGCCCUUCCU | 22.8 | 21.6 | – | –
AAUCGGGAGCAGAAGGCAUGUCAAAAGACAUGAGGAUCACCCAUGUAUAAAAGGCGAAAGCCGCAUGAGGAUAUGCUCCCGUAA | – | – | 29.4 | 5.81
ACAUGAGGAUCACCCAUGUAUUACAUGGUUAAGUUUAUAAACAGAAGGCGAUAAUACUUAUUGUUCGAGGAUAUGUAAUCAAUU | 113 | 84.1 | – | –
GCGAUUUUGUAGAAGGUACGUUAUAAGACAAUGUAAGGAUAUACUGACAUGAGGAUCACCCAUGUAUAAAUAGUUAACAGUCGC | – | – | 8.89 | 6.68
UGGUACUAGGGAGGAUAUGGGAAGAUACAUGAGGAUCACCCAUGUUUAAGAAUGCCGAGAGGCAACUAGAAGGCCCUAAUACCU | – | – | 400 | 19.1
UGCAUGCUAGGAUAUACGGGACAUUAGGGUUCGUCGUAUGGACAUGAGGAUCACCCAUGUAGAAGGAGCGUGCU | 18.6 | 44.5 | – | –
AUAUCUAUAUCAGGAUAUGGACAGGCCUGUCCGUAUUGAGACAGUAACAUGAGGAUCACCCAUGUCCAGAAGGGAUCGAUGUAU | 48 | 40.2 | – | –
